Data taken from ChEMBL document CHEMBL1138297, “Design, synthesis, and multivariate quantitative structure-activity relationship of salicylanilides--potent inhibitors of type III secretion in Yersinia” (J Med Chem, 2007).

Legend:
[1] = tested on: Yersinia pseudotuberculosis; assay: Effect on T3S in Yersinia pseudotuberculosis 3 pIB29 assessed as inhibition of light emission at 10 uM by luciferase reporter gene assay
Outline: (§1)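 YPIII pIB29 (yopE-luxAB) reporter strain grown overnight at ambient temperature in BHI with 5 mM EGTA and 20 mM MgCl2 to deplete calcium. Culture adjusted to OD600 0.15-0.25 and added to compounds in DMSO (final ≤1%). Incubated 1 h at ambient temperature with shaking, then 2 h at 37 °C. Decanal substrate added and luminescence read at once. Triplicates; repeated on ≥2 occasions.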

[2] = tested on: Yersinia pseudotuberculosis; assay: Effect on T3S in Yersinia pseudotuberculosis 3 pIB29 assessed as inhibition of light emission at 100 uM by luciferase reporter gene assay; outline: as §1
[3] = tested on: Yersinia pseudotuberculosis; assay: Effect on T3S in Yersinia pseudotuberculosis 3 pIB29 assessed as inhibition of light emission at 50 uM by luciferase reporter gene assay; outline: as §1
[4] = tested on: Yersinia pseudotuberculosis; assay: Effect on T3S in Yersinia pseudotuberculosis 3 pIB29 assessed as inhibition of light emission at 20 uM by luciferase reporter gene assay; outline: as §1
[5] = tested on: Yersinia pseudotuberculosis; assay: Effect on T3S in Yersinia pseudotuberculosis 3 pIB29 assessed as inhibition of light emission at 5 uM by luciferase reporter gene assay; outline: as §1
[6] = tested on: Yersinia pseudotuberculosis; assay: Effect on T3S in Yersinia pseudotuberculosis 3 pIB29 assessed as inhibition of light emission at 2 uM by luciferase reporter gene assay; outline: as §1
[7] = tested on: Yersinia pseudotuberculosis; assay: Effect on T3S in Yersinia pseudotuberculosis 3 pIB29 assessed as inhibition of light emission at 1 uM by luciferase reporter gene assay; outline: as §1
[8] = tested on: Yersinia pseudotuberculosis; assay: Effect on T3S in Yersinia pseudotuberculosis 3 pIB29 assessed as inhibition of light emission at 0.5 uM by luciferase reporter gene assay; outline: as §1

| SMILES | inhibition [1] | inhibition [2] | inhibition [3] | inhibition [4] | inhibition [5] | inhibition [6] | inhibition [7] | inhibition [8] |
| --- | --- | --- | --- | --- | --- | --- | --- | --- |
| CC(=O)Oc1c(I)cc(I)cc1C(=O)Nc1ccc(F)cc1 | 60% | 93% | 86% | 76% | 31% | 15% | 6% | 12% |
| CC(=O)Oc1ccc(Cl)cc1C(=O)Nc1ccc(Cl)c(C)c1 | 99% | 100% | 100% | 100% | 91% | 62% | 50% | 15% |
| CC(=O)Oc1c(Cl)cccc1C(=O)Nc1ccc(SC(F)(F)F)cc1 | 55% | 100% | 98% | 70% | 34% | 12% | 6% | -1% |
| O=C(Nc1ccc(Br)cc1)c1cc(I)cc(I)c1O | 100% | 100% | 100% | 100% | 94% | 74% | 64% | 36% |
| O=C(Nc1ccc(SC(F)(F)F)cc1)c1cccc(Cl)c1O | 61% | 100% | 99% | 81% | 38% | 13% | 3% | -2% |
| Cc1cc(NC(=O)c2cc(Cl)ccc2O)ccc1Cl | 61% | 75% | 56% | 85% | 85% | 62% | 50% | 15% |
| O=C(Nc1ccc(SC(F)(F)F)cc1)c1c(O)c(Cl)cc(Cl)c1Cl | 58% | 100% | 100% | 68% | 54% | 18% | 4% | 11% |
| O=C(Nc1ccc(SC(F)(F)F)cc1)c1cc(I)cc(I)c1O | 83% | 100% | 100% | 100% | 75% | 39% | 17% | 19% |
| O=C(Nc1ccc(F)cc1)c1cc(I)cc(I)c1O | 62% | 100% | 99% | 78% | 26% | 6% | 3% | 5% |
| O=C(Nc1cc(Cl)ccc1F)c1cc(I)cc(I)c1O | 53% | 100% | 100% | 92% | 19% | 6% | 2% | 7% |
| O=C(Nc1ccc(SC(F)(F)F)cc1)c1cc(I)ccc1O | 57% | 51% | 49% | 57% | 55% | 53% | 53% | 17% |
